Laboratory results from ChEMBL document CHEMBL1938338, “In vitro inhibition of translation initiation by N,N'-diarylureas--potential anti-cancer agents” (Bioorg Med Chem Lett, 2012).
Active and inactive are the calls of the source. No cut-off for these calls is given here.

What was measured:
[1] = Antiproliferative activity against human CRL2351 cells after 5 days by SRB assay; format: functional, cell-based; conditions: 120 h
Outline: (§1)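 Adherent cells were exposed for 5 days to four concentrations (0.54, 1.8, 6, 20 µM), each point in triplicate. Cells were fixed in cold 10% TCA, stained with 0.4% SRB in 1% acetic acid and solubilized in 10 mM Tris pH 10, then A490 was read. Time-zero plates were included. IC50 is 50% growth inhibition from 100×(T−T0)/(C−T0).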

[2] = Antiproliferative activity against human CRL2813 cells after 5 days by SRB assay; format: functional, cell-based; conditions: CRL2813, 120 h; outline: as §1
[3] = Antiproliferative activity against mouse KLN205 cells after 5 days by SRB assay; format: functional, cell-based; conditions: 120 h; outline: as §1
[4] = Aqueous solubility of compound; format: physicochemical; conditions: buffer
[5] = biological target: Eukaryotic translation initiation factor 2-alpha kinase 1 (Mus musculus) (UniProt Q9Z2R9); experiment: Activation of EIF2alpha kinase in mouse KLN205 cells assessed as phosphorylation of eIF2alpha at 20 uM […] by Western blot analysis; format: cell-based
Sequence of Eukaryotic translation initiation factor 2-alpha kinase 1 (Mus musculus) (Q9Z2R9 whole entry): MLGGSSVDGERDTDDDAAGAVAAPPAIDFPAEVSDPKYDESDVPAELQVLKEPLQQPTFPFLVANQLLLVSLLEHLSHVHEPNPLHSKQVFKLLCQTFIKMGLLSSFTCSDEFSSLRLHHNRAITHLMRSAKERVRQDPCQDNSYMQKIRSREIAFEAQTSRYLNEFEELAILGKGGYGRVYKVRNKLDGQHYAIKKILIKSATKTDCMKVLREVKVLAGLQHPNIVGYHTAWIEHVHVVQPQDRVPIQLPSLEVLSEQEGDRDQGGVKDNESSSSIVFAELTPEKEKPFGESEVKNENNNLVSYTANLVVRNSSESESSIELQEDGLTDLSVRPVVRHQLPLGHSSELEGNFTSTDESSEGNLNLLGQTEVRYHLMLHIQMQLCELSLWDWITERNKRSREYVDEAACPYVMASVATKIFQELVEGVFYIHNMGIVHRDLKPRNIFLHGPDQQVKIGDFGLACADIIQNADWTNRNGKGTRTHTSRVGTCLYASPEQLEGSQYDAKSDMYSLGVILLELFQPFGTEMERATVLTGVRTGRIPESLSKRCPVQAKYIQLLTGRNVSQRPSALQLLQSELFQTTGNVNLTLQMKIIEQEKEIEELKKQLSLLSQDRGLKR
Outline: (§2)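 Cells were grown to 70% confluency in serum-containing medium without antibiotics, then treated (KLN at 20 µM, CRL-2351 at 5 µM) for 6 h. They were washed in cold PBS and lysed on ice for 1 h. Protein was measured by BCA. SDS-PAGE immunoblots were probed for phospho-Ser51 eIF2α, total eIF2α, CHOP and β-actin.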

[6] = biological target: Eukaryotic translation initiation factor 2-alpha kinase 1 (Homo sapiens) (UniProt Q9BQI3); experiment: Activation of EIF2alpha kinase in human CRL2351 cells assessed as CHOP mRNA expression at 5 uM after 5 hrs by PCR analysis; format: cell-based
Sequence of Eukaryotic translation initiation factor 2-alpha kinase 1 (Homo sapiens) (Q9BQI3 whole entry): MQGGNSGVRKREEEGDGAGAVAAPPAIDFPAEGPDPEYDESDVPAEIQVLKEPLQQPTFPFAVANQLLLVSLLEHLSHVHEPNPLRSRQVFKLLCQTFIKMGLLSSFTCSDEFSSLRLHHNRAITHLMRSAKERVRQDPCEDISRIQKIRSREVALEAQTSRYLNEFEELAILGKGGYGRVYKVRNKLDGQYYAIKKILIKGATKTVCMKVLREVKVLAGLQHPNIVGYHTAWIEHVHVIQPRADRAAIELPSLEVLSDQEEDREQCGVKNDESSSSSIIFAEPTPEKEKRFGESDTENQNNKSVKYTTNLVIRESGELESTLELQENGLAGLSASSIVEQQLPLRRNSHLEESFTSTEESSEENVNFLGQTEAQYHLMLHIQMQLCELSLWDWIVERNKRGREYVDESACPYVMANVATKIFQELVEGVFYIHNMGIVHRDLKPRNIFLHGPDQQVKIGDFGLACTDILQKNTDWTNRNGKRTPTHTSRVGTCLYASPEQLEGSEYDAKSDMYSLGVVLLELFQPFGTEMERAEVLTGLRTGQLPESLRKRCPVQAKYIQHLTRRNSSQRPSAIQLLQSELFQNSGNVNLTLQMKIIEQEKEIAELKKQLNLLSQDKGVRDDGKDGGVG

[7] = biological target: Eukaryotic translation initiation factor 2-alpha kinase 1 (Homo sapiens) (UniProt Q9BQI3); experiment: Activation of EIF2alpha kinase in human CRL2351 cells assessed as CHOP protein expression at 5 uM […] by Western blot analysis; format: cell-based; outline: as §2
[8] = biological target: Eukaryotic translation initiation factor 2-alpha kinase 1 (Mus musculus) (UniProt Q9Z2R9); experiment: Activation of EIF2alpha kinase in mouse KLN205 cells assessed as reduction in eIF2-GTP-initiator methionine tRNA ternary complex measuring increase in firefly/renilla luciferase ratio at 20 uM after 16 hrs by dual luciferase reporter gene assay relative to control; format: cell-based
Outline: (§3)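 KLN-205 cells were stably transfected with the bidirectional pBISA-DL(ATF-4) firefly/renilla luciferase reporter: 10^5 cells were seeded per 60-mm dish, transfected the next day and selected with antibiotics. After 16 h compound exposure, lysates were read by Dual-Glo luciferase. F/R ratio was normalized to DMSO vehicle (F/R = 1).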

[9] = biological target: Eukaryotic translation initiation factor 2-alpha kinase 1 (Mus musculus) (UniProt Q9Z2R9); experiment: Activation of EIF2alpha kinase in mouse KLN205 cells assessed as CHOP protein expression at 20 uM after […] by Western blot analysis; format: cell-based; outline: as §2
[10] = biological target: Eukaryotic translation initiation factor 2-alpha kinase 1 (Homo sapiens) (UniProt Q9BQI3); experiment: Activation of EIF2alpha kinase in human CRL2351 cells assessed as reduction in eIF2-GTP-initiator methionine tRNA ternary complex measuring increase in firefly/renilla luciferase ratio at 2.5 uM after 16 hrs by dual luciferase reporter gene assay relative to control; format: cell-based
Outline: (§4)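 CRL-2351 cells (10^4 per well) were transiently transfected one day after seeding with the bidirectional pBISA-DL(ATF-4) firefly/renilla luciferase plasmid (Lipofectamine 2000). After 16 h compound exposure, lysates were read by Dual-Glo luciferase. F/R ratio was normalized to DMSO vehicle (F/R = 1). Runs were dose-response with at least four points, in triplicate.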

[11] = biological target: Eukaryotic translation initiation factor 2-alpha kinase 1 (Mus musculus) (UniProt Q9Z2R9); experiment: Activation of EIF2alpha kinase in mouse KLN205 cells assessed as CHOP mRNA expression at 20 uM after 5 hrs by PCR analysis; format: cell-based
[12] = biological target: Eukaryotic translation initiation factor 2-alpha kinase 1 (Homo sapiens) (UniProt Q9BQI3); experiment: Activation of EIF2alpha kinase in human CRL2351 cells assessed as phosphorylation of eIF2alpha at 5 uM […] by Western blot analysis; format: cell-based; outline: as §2
[13] = biological target: Eukaryotic translation initiation factor 2-alpha kinase 1 (Homo sapiens) (UniProt Q9BQI3); experiment: Activation of EIF2alpha kinase in human CRL2351 cells assessed as reduction in eIF2-GTP-initiator methionine tRNA ternary complex measuring increase in firefly/renilla luciferase ratio at 5 uM after 16 hrs by dual luciferase reporter gene assay relative to control; format: cell-based; outline: as §4
[14] = biological target: Eukaryotic translation initiation factor 2-alpha kinase 1 (Homo sapiens) (UniProt Q9BQI3); experiment: Activation of EIF2alpha kinase in human CRL2351 cells assessed as reduction in eIF2-GTP-initiator methionine tRNA ternary complex measuring increase in firefly/renilla luciferase ratio at 10 uM after 16 hrs by dual luciferase reporter gene assay relative to control; format: cell-based; outline: as §4
[15] = biological target: Eukaryotic translation initiation factor 2-alpha kinase 1 (Mus musculus) (UniProt Q9Z2R9); experiment: Activation of EIF2alpha kinase in mouse KLN205 cells assessed as reduction in eIF2-GTP-initiator methionine tRNA ternary complex measuring increase in firefly/renilla luciferase ratio at 5 uM after 16 hrs by dual luciferase reporter gene assay relative to control; format: cell-based; outline: as §3
[16] = biological target: Eukaryotic translation initiation factor 2-alpha kinase 1 (Homo sapiens) (UniProt Q9BQI3); experiment: Activation of EIF2alpha kinase in human CRL2351 cells assessed as reduction in eIF2-GTP-initiator methionine tRNA ternary complex measuring increase in firefly/renilla luciferase ratio at 2.5 to 20 uM after 16 hrs by dual luciferase reporter gene assay relative to control; format: cell-based; outline: as §4
[17] = biological target: Eukaryotic translation initiation factor 2-alpha kinase 1 (Homo sapiens) (UniProt Q9BQI3); experiment: Activation of EIF2alpha kinase in human CRL2351 cells assessed as reduction in eIF2-GTP-initiator methionine tRNA ternary complex measuring increase in firefly/renilla luciferase ratio at 20 uM after 16 hrs by dual luciferase reporter gene assay relative to control; format: cell-based; outline: as §4
[18] = biological target: Eukaryotic translation initiation factor 2-alpha kinase 1 (Homo sapiens) (UniProt Q9BQI3); experiment: Activation of EIF2alpha kinase in human CRL2351 cells assessed as reduction in eIF2-GTP-initiator methionine tRNA ternary complex measuring increase in firefly/renilla luciferase ratio at 2.5 to 80 uM after 16 hrs by dual luciferase reporter gene assay relative to control; format: cell-based; outline: as §4
[19] = biological target: Eukaryotic translation initiation factor 2-alpha kinase 1 (Mus musculus) (UniProt Q9Z2R9); experiment: Activation of EIF2alpha kinase in mouse KLN205 cells assessed as reduction in eIF2-GTP-initiator methionine tRNA ternary complex measuring increase in firefly/renilla luciferase ratio at 2.5 to 80 uM after 16 hrs by dual luciferase reporter gene assay relative to control; format: cell-based; outline: as §3
[20] = biological target: Eukaryotic translation initiation factor 2-alpha kinase 1 (Homo sapiens) (UniProt Q9BQI3); experiment: Activation of EIF2alpha kinase in human CRL2351 cells assessed as reduction in eIF2-GTP-initiator methionine tRNA ternary complex measuring increase in firefly/renilla luciferase ratio at 40 uM after 16 hrs by dual luciferase reporter gene assay relative to control; format: cell-based; outline: as §4

Structure (SMILES)	IC50 [1]	IC50 [2]	IC50 [3]	further results
Cc1ccc(NC(=O)Nc2ccc(Cl)c(C(F)(F)F)c2)cc1OCCN1CCOCC1	2.6 µM	1.1 µM	> 20 µM	
O=C(Nc1cc(C(F)(F)F)cc(C(F)(F)F)c1)Nc1cc(C(F)(F)F)cc(C(F)(F)F)c1	1.8 µM	0.3 µM	4.2 µM	solubility [4]: Insoluble; Activity [5]: Active; Activity [6]: Active; Activity [7]: Active; Activity [8]: Active; Activity [9]: Active; Ratio [10]: 11; Activity [11]: Active; Activity [12]: Active
Cc1ccc(NC(=O)Nc2ccc(Cl)c(C(F)(F)F)c2)cc1OCCN1CCNCC1	1.8 µM	2.5 µM	> 20 µM	
O=C(Nc1ccc(Cl)c(Cl)c1)Nc1ccc(Cl)c(Cl)c1	2.4 µM	1 µM	> 20 µM	solubility [4]: Insoluble; Ratio [13]: 11
Cc1ccc(NC(=O)Nc2cc(C(F)(F)F)cc(C(F)(F)F)c2)cc1OCCN1CCOCC1	2.3 µM	0.8 µM	18.8 µM	Ratio [14]: 10
Cc1ccc(NC(=O)Nc2cc(C(F)(F)F)cc(C(F)(F)F)c2)cc1OCCN(C)C	2.4 µM	7.6 µM	8.9 µM	Ratio [14]: 9
Cc1ccc(NC(=O)Nc2ccc(Cl)c(C(F)(F)F)c2)cc1O	9.5 µM	1.6 µM	> 20 µM	Ratio [14]: 11
COc1cc(NC(=O)Nc2cc(C(F)(F)F)cc(C(F)(F)F)c2)ccc1C	1.8 µM	0.5 µM	6.6 µM	Activity [5]: Active; Activity [6]: Active; Activity [7]: Active; Ratio [13]: 9; Activity [9]: Active; Activity [15]: Active; Activity [11]: Active; Activity [12]: Active
COc1cc(NC(=O)Nc2ccc(Cl)c(C(F)(F)F)c2)ccc1C	2.3 µM	2.8 µM	18.6 µM	Ratio [13]: 8
Cc1ccc(NC(=O)Nc2ccc(Cl)c(Cl)c2)cc1OCCN1CCOCC1	2.4 µM	12 µM	> 20 µM	Activity [16]: Active
Cc1ccc(NC(=O)Nc2ccc(Cl)c(Cl)c2)cc1O	7.5 µM	2.3 µM	> 20 µM	Ratio [17]: 11
Cc1ccc(NC(=O)Nc2cc(C(F)(F)F)cc(C(F)(F)F)c2)cc1O	2.8 µM	1.2 µM	15.7 µM	
Cc1ccc(NC(=O)Nc2ccc(Cl)c(Cl)c2)cc1OCCN1CCNCC1	5 µM	5.2 µM	> 20 µM	Activity [16]: Active
O=C(Nc1ccc(Cl)c(C(F)(F)F)c1)Nc1ncccc1O	0.8 µM	0.6 µM	15.4 µM	Activity [5]: Active; Activity [6]: Active; Activity [7]: Active; Activity [18]: Active; Activity [9]: Active; Activity [19]: Active; Activity [11]: Active; Activity [12]: Active
Cc1ccc(NC(=O)Nc2ccc(Cl)c(C(F)(F)F)c2)cc1OCCN(C)C	2.4 µM	2.3 µM	13.6 µM	
O=C(Nc1ccc(Cl)c(Cl)c1)Nc1ncccc1O	1.4 µM	1.6 µM	> 20 µM	Ratio [20]: 12
O=C(Nc1cc(C(F)(F)F)cc(C(F)(F)F)c1)Nc1ncccc1O	0.7 µM	0.6 µM	14.8 µM	
Cc1ccc(NC(=O)Nc2ccc(Cl)c(Cl)c2)cc1OCCN(C)C	4.1 µM	5.8 µM	14.7 µM	Activity [16]: Active
O=C(Nc1ccc(Cl)c(C(F)(F)F)c1)Nc1ccc(Cl)c(C(F)(F)F)c1	2.4 µM	1.8 µM	1.3 µM	solubility [4]: Insoluble; Ratio [10]: 11
Cc1ccc(NC(=O)Nc2cc(C(F)(F)F)cc(C(F)(F)F)c2)cc1OCCN1CCNCC1	4.2 µM	3.2 µM	> 20 µM	Ratio [14]: 9
COc1cc(NC(=O)Nc2ccc(Cl)c(Cl)c2)ccc1C	0.8 µM	0.5 µM	> 20 µM	Activity [5]: inactive; Activity [6]: inactive; Activity [7]: inactive; Activity [16]: inactive; Ratio [13]: < 2; Activity [9]: inactive; Activity [11]: inactive; Activity [12]: inactive
